Experimental data: PMC7578760 (iScience, 2020)

What was measured:
ERK1/2 = experiment: Western blot of activated ERK1/2 in 293T^CIC cells; assay type: cell-based, human; conditions: 10 μM, 4 h
DUSP6 [1] = experiment: Western blot of DUSP6 expression in 1205Lu melanoma cells; assay type: cell-based; conditions: 1205Lu (BRAF^V600E), 2 μM PLX4032, 0, 6, 24 h
ERK signaling = experiment: Block of ERK signaling in MCF7 cells; assay type: cell-based, human
DUSP6 [2] = experiment: Western blot of DUSP6 expression in 293T / 293T^CIC cells; assay type: cell-based, human; conditions: parental 293T, 10 ng/mL FGF, various times; SCH772984 10 μM
Method in brief: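 Parental and CIC-knockout 293T cells grown in high-glucose DMEM with 10% FBS and penicillin-streptomycin. Cells stimulated with 10 ng/mL FGF for various times, with or without 10 uM ERK inhibitor, then lysed. DUSP6 detected by western blot.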

CN1CCN(c2ccc(-c3ccncc3-c3cc(F)c(O)c(F)c3)cc2)CC1 [LJH685]
levels of activated ERK1/2 (ERK1/2): did not reduce the levels of activated ERK1/2

CCCS(=O)(=O)Nc1ccc(F)c(C(=O)c2c[nH]c3ncc(-c4ccc(Cl)cc4)cc23)c1F [PLX4032]
DUSP6 expression (DUSP6 [1]): time-dependent decrease of DUSP6 expression

O=C(Nc1ccc2[nH]nc(-c3ccncc3)c2c1)[C@@H]1CCN(CC(=O)N2CCN(c3ccc(-c4ncccn4)cc3)CC2)C1 [SCH772984]
effectiveness to block ERK signaling (ERK signaling): not effective to block the ERK signaling in MCF7 cells | DUSP6 expression (DUSP6 [2]): drop
